In all, about 2,500 compounds went through this assay and about 1,200 (48%) were called active. So high a share suggests a set chosen from earlier hits. The list shows a part of the results. Unmarked numbers belong to inactive results.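 Rule for the calls: active = mean activation above the low control average plus 3 SD, as set in the primary screen (cut at about 12% in these data); inactive = the rest.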
Biological target: Troponin I, cardiac muscle (Homo sapiens) + Troponin T, cardiac muscle (Homo sapiens) + Troponin C, slow skeletal and cardiac muscles (Homo sapiens) (UniProt P19429+P45379+P63316)
Assay: calcium sensitizers of cardiac thin filaments – biochemical, IANBD-TnC fluorescence, triplicate, confirmation (AID 504383);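 note: 0% = DMSO at 0.472 mM calcium and 100% = DMSO at 2.9 mM calcium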
Conditions: IANBD-labeled cardiac RTF, Ca2+ sensitivity fluorescence; at 7.2 µM; hits give high values; scaled from EC20 to saturating calcium; tested at EC20 calcium, 0.472 mM
Outline: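 Material: labelled regulated thin filaments; Reagent: 0.472 mM calcium; Incubation: 15 min compound incubation with filaments at 25 °C; Detection: filament fluorescence intensity; Evaluation: fluorescence increase normalised to calcium controls; Benchmarks: low control EC20 calcium, high control EC100 calcium.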

| Compound | activation |
| --- | --- |
| CN(C)c1ccc(/C=C(/C#N)C(=O)Nc2nc3c(s2)CCN(Cc2ccccc2)C3)cc1 | 10.5% |
| Cc1ccc(Cn2c(Sc3nnc(C)s3)nc3c2c(=O)[nH]c(=O)n3C)cc1 | 108% (active) |
| CCN1C(=O)/C(=C\C=C2/C=CC=CN2CC)SC1=S | 431% (active) |
| C#CCSc1nc2[nH]ncc2c(=O)[nH]1 | 5.4% |
| CN(C)c1ccc(/C=C/C(=O)c2c(O)c3ccccc3oc2=O)cc1 | 12.3% (active) |
| COc1ccc(C(=O)Nn2cnc3scc(-c4cccs4)c3c2=O)c(O)c1 | 29.8% (active) |
| COc1ccc2nc(-c3ccccn3)[nH]c2c1 | 93.2% (active) |
| CCc1ccc(/C=C2\Oc3c(ccc(O)c3CN3CCN(C)CC3)C2=O)cc1 | 8.07% |
| COc1ccc(C2CC(c3ccncc3)=NN2c2ccc(S(N)(=O)=O)cc2)cc1 (centres undefined) | 13.1% (active) |
| CCOC(=O)C1=C(C)NC(=O)/C1=C\N(C)C | 3.21% |
| CC(C)(C)NC(=O)NC(=O)Cn1ccsc1=N | 135% (active) |
| Cc1ccccc1C(=O)NCCCc1ccccc1 | 0.23% |
| CCN1C(=S)SC(=O)C1=C1C=C(C)N(Cc2ccco2)C(C)=C1 | 8.86% |
| O=C(CN1C(=O)c2ccccc2C1=O)N1CCN=C1c1ccccc1 | 70.2% (active) |
| N#C/C(=C/c1ccc(N2CCCCCC2)o1)c1ccc(Cl)cc1 | 38.8% (active) |
| COc1ccc(C2C(C#N)=C(N)SC(N)=C2C#N)cc1OC | 6.65% |
| CCN(CC)c1ccc2cc(NC(=O)CCC(=O)O)c(=O)oc2c1 | 4.16% |
| CN(C)c1ccc(/C=C/c2cc[n+](C)c3ccccc23)cc1 | 6.25% |
| Cc1cc(C)c(OCCOCCN2CCNCC2)c(C)c1 | 7.52% |
| O=C(NN1C(=O)/C(=C/c2ccc(O)cc2)SC1=S)c1cccc(O)c1 | 12.5% (active) |
| O=C(c1cc(Cl)ccc1O)N1CCN(S(=O)(=O)c2cccs2)CC1 | 683% (active) |
| C#CC[N+](C)(C)CCCCCCCCCC | 45.3% (active) |
| Oc1ccc2ccccc2c1C=NCc1cn2ccsc2n1 | 3.76% |
| O=C(OCCN1C(=O)c2cccc3c(N4CCOCC4)ccc(c23)C1=O)c1ccc(Cl)cc1 | 25.9% (active) |

| Compound | activation |
| --- | --- |
| Cc1cc2nc(/C(C#N)=C\c3ccc(-c4ccccc4C(=O)O)o3)[nH]c2cc1C | 14.2% (active) |
| COc1cc2c(cc1NC(=O)COC(=O)/C=C/c1ccc([N+](=O)[O-])cc1)oc1ccccc12 | 4480% (active) |
| CC(C(=O)N1CCc2ccccc2C1)N1C(=O)c2ccccc2C1=O (centres undefined) | 2.65% |
| Cc1ccc(-c2ccc(CO)o2)cc1N | 92.6% (active) |
| CCOCCn1c(CN2CCN(CC)CC2)nc2c1c(=O)n(C)c(=O)n2C | 66% (active) |
| CCN1CC=C2C(C1)C(c1ccc(Cl)s1)C(C#N)=C(N)C2(C#N)C#N (centres undefined) | 19.5% (active) |
| COc1ccccc1-c1nnc(SCc2nc3ccccc3s2)n1C | 29.9% (active) |
| COc1cc(OC)c(OC)cc1/C=C1\Oc2cc(OCC(=O)N3Cc4ccccc4C[C@H]3C(=O)O)ccc2C1=O | 7.71% |
| CC1(C)CC(CC(=O)Nc2nccs2)(c2ccccc2)CCO1 (centres undefined) | 604% (active) |
| CC(=O)c1cccc(NC(=S)NC2CCCCC2)c1 | 8.2% |
| O=C(NCc1ccccc1)C1=C[C@H](C2CC2)C[C@H](OCc2ccc(CO)cc2)O1 | -0.14% |
| CCN(CC)c1ccc(-c2sc(Nc3ccccc3)n[n+]2-c2ccc(F)cc2)cc1 | 18.7% (active) |
| Cc1ccc2c(c1)CCCN2CC(=O)N(C)c1c(N)n(Cc2ccccc2)c(=O)[nH]c1=O | 1.27% |
| O=C(Nc1ccccc1C(=O)N/N=C/c1ccco1)c1ccc(F)cc1 | 10.3% |
| CN(C)CCOc1ccccc1C(C)(C)C | 4.26% |
| COc1ccccc1/C=C/C=C1\Oc2c(ccc(O)c2CN(C)C)C1=O | 24.3% (active) |
| O=C1c2cccc3cc([N+](=O)[O-])cc(c23)C(=O)N1CCN1CCCC1 | 8.4% |
| N#CC(C(=O)NCc1ccccc1)c1nc2ccccc2nc1N1CCCC1 (centres undefined) | -1.52% |
| COc1ccc(C2c3ccc(O)cc3Oc3ncn(CCCO)c(=N)c32)cc1OC (centres undefined) | 6.69% |
| CCOC(=O)c1c(=O)n(O)c2ccc(OC)cc2[n+]1[O-] | 8.7% |
| COc1cc(/C=C2\CC/C(=C\c3ccc(OCCO)c(OC)c3)C2=O)ccc1OCCO | 7.54% |
| O=C(CSc1ccc(Cl)cc1)Nc1cccc(NC(=O)c2ccco2)c1 | 9.78% |
| CC(=O)Nc1ccc(Nc2c3c4c(cccc4n(C)c2=O)C(=O)c2ccccc2-3)cc1 | 26.1% (active) |
| COc1cc(OC)cc(C(=O)NCC(=O)OC2CCOC2=O)c1 (centres undefined) | 17.4% (active) |

| Compound | activation |
| --- | --- |
| N#CC(C#N)=C1C=C2C=C(N3CCCCCC3)CCC2CC1 (centres undefined) | 5.58% |
| C/C(=N\Nc1nccnc1Cl)c1ccc(Cl)c(Cl)c1 | 5.84% |
| COc1ccc(OC(C)C(=O)Nc2cccc(OC)c2)cc1 (centres undefined) | 7.49% |
| O=C(Nc1cc2c(cc1Br)OCCCO2)c1cccnc1 | 2.74% |
| C=CCOc1ccn(C)c(=O)n1 | 12.1% (active) |
| O=S(=O)(O)c1nc2ccccc2n1Cc1ccccc1 | 51.8% (active) |
| Cn1nc([N+](=O)[O-])c(C(C#N)c2ccccn2)c(Cl)c1=O (centres undefined) | 8.7% |
| CCCN1C(=O)/C(=C/C=C2\N(CC)c3ccccc3C2(C)C)SC1=S | 3.85% |
| Cc1ccccc1N1C(=O)c2cccc3c(N(C)CCO)ccc(c23)C1=O | 11.1% |
| CCn1c(C(C)NC(C)=O)nc2ccccc21 (centres undefined) | 16.6% (active) |
| COc1[nH]c(/N=C/c2ccccc2)c(C#N)c1C#N | 7.9% |
| C[C@@H](NC(=O)c1ncn(C)c1C(=O)N[C@H](C)c1ccccc1)c1ccccc1 | 2.64% |
| CC1CCC(C(C)C)C(OC(=O)Cn2c(-c3ccccc3)[n+](C)c3ccccc32)C1 (centres undefined) | 10.7% |
| CCOc1cccc2c1OC(c1cc(OC)c(OC)c(OC)c1)N1N=C(c3ccc(C)o3)CC21 (centres undefined) | 11.7% (active) |
| COc1cccc2c1C(=O)c1c(O)c3c(c(O)c1C2=O)C[C@@](O)(C(=O)CO)C[C@@H]3O[C@H]1C[C@H](N)[C@H](O)[C@H](C)O1 | 3.66% |
| O=C(OCCN1CCCCC1)c1ccccc1Br | 3.85% |
| C[C@H]1CN([C@@H](C)CO)C(=O)Cc2cc(NC(=O)CCC(F)(F)F)ccc2O[C@H]1CN(C)S(C)(=O)=O | 15.4% (active) |
| COc1cc(NC(=O)[C@@H]2CCCN2S(=O)(=O)c2cccc3cccnc23)cc(OC)c1OC | 7.77% |
| CC(Oc1ccc(S(=O)(=O)N2CCCC2)cc1[N+](=O)[O-])C(=O)N(C)c1ccccc1 (centres undefined) | 6.91% |
| O=C(/C=C/c1nc2ccccc2s1)N1CCCCCC1 | 35% (active) |
| N/C(COc1cc(Cl)cc(Cl)c1)=N\O | 153% (active) |
| C/C(Cn1cnc([N+](=O)[O-])n1)=N\NC(=O)c1cccc(F)c1 | 8.55% |
| CC1=Nc2ccccc2/C1=C/c1nc(-c2ccc(C)s2)oc1O | 7.81% |
| CC1(C)CC(=O)C(CC2CCCCC2=O)C(=O)C1 (centres undefined) | 15.2% (active) |

| Compound | activation |
| --- | --- |
| CN(C)c1ccc(/C=C/C(=O)c2cc(Cl)ccc2O)cc1 | 5.68% |
| Cc1nnc(N2CCOCC2)c2nn(-c3cccc(Cl)c3)c(C)c12 | 4.95% |
| CCN(CC(=O)Nc1ccccc1C(=O)NC1CC1)Cc1cccs1 | 89.2% (active) |
| O=C(CN1C(=O)c2ccccc2C1=O)NCc1ccc(N2CCOCC2)cc1 | 12.4% (active) |
| CCOc1cc(/C=C(\C#N)c2nc(-c3cccs3)c(NC(C)=O)s2)ccc1O | 0.64% |
| Cc1nccc(-c2cccc(N/N=C(\C#N)C(=O)c3ccccc3)c2)n1 | 6.06% |
| CCN(CC)CC(C(=O)N(CC)CC)P(=O)(c1ccccc1)c1ccccc1 (centres undefined) | 6.63% |
| O=C(/C=C/c1cn(CC(O)CN2CCCCC2)c2ccccc12)c1cccs1 (centres undefined) | 55.5% (active) |
| N#C/C(=C/c1ccc(N2CCOCC2)o1)c1ccc(Cl)cc1 | 9.77% |
| COc1ccc(/C=N/NC(=O)Cn2c(Cc3ccc(OC)c(OC)c3)nc3ccccc32)cc1 | 15% (active) |
| COc1ccc(CC(=O)NNC(=O)c2ccncc2)cc1 | 8.9% |
| CCc1ccc(/C=N/n2c(C)cc(C)c(C#N)c2=O)cc1 | 7.16% |
| CCOC(=O)/C(=C\C=C1/Sc2cc(OCC)c(OCC)cc2N1CC)C(C)=O | 8.28% |
| CCOc1ccc(-c2nc3scc(-c4cccs4)c3c(=O)[nH]2)cc1 | 54.4% (active) |
| O=C(NCc1ccco1)c1cccc2c1C(=O)c1ccc(N3CCCC3)cc1S2(=O)=O | 7.33% |
| COc1cc(C(=O)Nc2ccc(Cl)c(C(F)(F)F)c2)cc(OC)c1OC | 9.75% |
| Cc1ccc2c(c1)[C@H]1[C@H](CO2)[C@H](c2ccccc2)[C@]2(C)C(=O)N(Cc3ccc(F)cc3)CC(=O)N12 | 4.21% |
| COc1ccc(C2=NN(C(=O)COC(=O)c3ccc(NC(=O)CC#N)cc3)C(c3ccco3)C2)cc1 (centres undefined) | 14.7% (active) |
| CCN1C(=O)c2cccc3c(NC(=O)c4ccc5c(c4)OCCO5)ccc1c23 | 1730% (active) |
| COc1ccc(CC/C(C)=N\NC(N)=O)cc1 | 16.2% (active) |
| CCc1ccc(NC(=O)C2CCN(S(=O)(=O)c3ccc4[nH]c(=O)ccc4c3)CC2)cc1 | 12.1% (active) |
| CCOc1ccccc1N1CCN(CC(=O)c2c(N)n(C)c(=O)n(C)c2=O)CC1 | 14.9% (active) |

From PubChem BioAssay AID504383 (The Scripps Research Institute Molecular Screening Center, 2011)
